According to ChEMBL document CHEMBL2040754, “Regioselective reaction: synthesis, characterization and pharmacological activity of some new Mannich and Schiff bases containing sydnone” (2012):

What was measured:
Type in all cases: functional
Rattus norvegicus [1] = assay: Analgesic activity in Wistar albino rat assessed as thermal-stimulus induced tail flick latency time at 20 mg/kg measured after 90 mins (reference value: 3.25 +/- 0.005 secs)
Rattus norvegicus [2] = assay: Analgesic activity in Wistar albino rat assessed as thermal-stimulus induced tail flick latency time at 20 mg/kg measured after 60 mins (reference value: 3.34 +/- 0.005 secs)
Rattus norvegicus [3] = assay: Analgesic activity in Wistar albino rat assessed as thermal-stimulus induced tail flick latency time at 20 mg/kg measured after 30 mins (reference value: 3.23 +/- 0.005 secs)
Rattus norvegicus [4] = assay: Antiinflammatory activity in Wistar albino rat assessed as reduction of carrageenan-induced paw edema at 20 mg/kg, po measured after 2 hrs by plethysmometer; design: scale not given: the % may be the effect or the level left
In short: (§1)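 Rats 150e200 g dosed orally with test suspension 20 mg/kg, control given 1 mL of 1% carboxymethyl cellulose suspension. After 30 min, 0.1 mL of 1% carrageenan in normal saline injected subcutaneously into the sub-plantar region of the right hind paw. Paw volume read by plethysmometer at 0 h, 30, 60 and 120 min. Data as mean, one-way ANOVA then Dunnett's t-test.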

Rattus norvegicus [5] = assay: Antiinflammatory activity in Wistar albino rat assessed as reduction of carrageenan-induced paw edema at 20 mg/kg, po measured after 1 hr by plethysmometer; design: scale not given: the % may be the effect or the level left; in short: as §1
Rattus norvegicus [6] = assay: Antiinflammatory activity in Wistar albino rat assessed as reduction of carrageenan-induced paw edema at 20 mg/kg, po measured after 30 mins by plethysmometer; design: scale not given: the % may be the effect or the level left; in short: as §1

Structure (SMILES)	Time (Rattus norvegicus [1]) [s]	Time (Rattus norvegicus [2]) [s]	Time (Rattus norvegicus [3]) [s]	Activity (Rattus norvegicus [4]) [%]	Activity (Rattus norvegicus [5]) [%]	Activity (Rattus norvegicus [6]) [%]
Cc1ccc(-[n+]2noc([O-])c2/C=N/n2c(C(C)c3ccc(CC(C)C)cc3)n[nH]c2=S)cc1 (centres undefined)	6.92	6.11	4.99	55.4	46.9	39.2
CC(C)Cc1ccc(C(C)c2nn(CN3CCN(c4ccccc4)CC3)c(=S)n2/N=C/c2c([O-])on[n+]2-c2ccccc2)cc1 (centres undefined)	6.05	5.03	4.19	38.5	34.2	27.9
COc1ccc(-[n+]2noc([O-])c2/C=N/n2c(C(C)c3ccc(CC(C)C)cc3)nn(CN3CCOCC3)c2=S)cc1 (centres undefined)	6.82	5.92	4.77	65.8	57	49
Cc1ccc(-[n+]2noc([O-])c2/C=N/n2c(C(C)c3ccc(CC(C)C)cc3)nn(CN3CCOCC3)c2=S)cc1 (centres undefined)	7.12	5.91	5.15	66.6	53	41.9
Cc1ccc(-[n+]2noc([O-])c2/C=N/n2c(C(C)c3ccc(CC(C)C)cc3)nn(CN3CCN(C)CC3)c2=S)cc1 (centres undefined)	6.21	5.25	4.52	56.2	48.7	36.5
CC(C)Cc1ccc(C(C)c2nn(CN3CCCCC3)c(=S)n2/N=C/c2c([O-])on[n+]2-c2ccccc2)cc1 (centres undefined)	6.8	5.73	4.56	67.9	56.1	45
COc1ccc2c(c1)c(CC(=O)O)c(C)n2C(=O)c1ccc(Cl)cc1 [INDOMETHACIN]				70.1	65.8	58.1
COc1ccc(-[n+]2noc([O-])c2/C=N/n2c(C(C)c3ccc(CC(C)C)cc3)n[nH]c2=S)cc1 (centres undefined)	7.23	6.3	5.41	64	55.2	48.6
CC(C)Cc1ccc(C(C)c2nn(CN3CCOCC3)c(=S)n2/N=C/c2c([O-])on[n+]2-c2ccccc2)cc1 (centres undefined)	6.9	6.1	4.92	65.3	55.3	43.7
CCN1CCN(Cn2nc(C(C)c3ccc(CC(C)C)cc3)n(/N=C/c3c([O-])on[n+]3-c3ccccc3)c2=S)CC1 (centres undefined)	6.41	5.39	4.4	54.5	46.9	38.7
COc1ccc(-[n+]2noc([O-])c2/C=N/n2c(C(C)c3ccc(CC(C)C)cc3)nn(CN3CCCCC3)c2=S)cc1 (centres undefined)	6.26	5.55	4.61	56.2	48.6	42.7
Cc1ccc(-[n+]2noc([O-])c2/C=N/n2c(C(C)c3ccc(CC(C)C)cc3)nn(CN3CCN(c4ccccc4)CC3)c2=S)cc1 (centres undefined)	5.35	4.41	4.15	40.2	35.9	31.5
Cc1ccc(-[n+]2noc([O-])c2/C=N/n2c(C(C)c3ccc(CC(C)C)cc3)nn(CN3CCCCC3)c2=S)cc1 (centres undefined)	5.1	4.31	3.92	54.1	46.9	39.1
CC(C)=CCN1CC[C@]2(C)c3cc(O)ccc3C[C@H]1[C@H]2C [(+)-PENTAZOCINE]	7.45	6.95	6.25			
CC(C)Cc1ccc(C(C)c2n[nH]c(=S)n2/N=C/c2c([O-])on[n+]2-c2ccccc2)cc1 (centres undefined)	6.6	6.24	5.76	50.2	39.4	32.9
